Laboratory results from PMC11750580 (Toxicology Reports, 2024).
Each block holds one molecule with its values, some of them ahead of it.

Tests used:
CYP1A genes = conditions: HepaRG cells; cited from earlier work
MTT cytotoxicity, Caco-2 = format: cell-based; conditions: human, Caco-2 cells
MTT cytotoxicity, HepG2 = format: cell-based; conditions: human, HepG2 cells
MTT cytotoxicity, HepaRG = format: cell-based, human; conditions: human, HepaRG cells (differentiated)
MTT cytotoxicity, MRC-5 = format: cell-based; conditions: human, MRC-5 cells
MTT cytotoxicity, MSC = format: cell-based, human; conditions: human, adipose-derived mesenchymal stem cells (MSC)
MTT cytotoxicity, T47D = format: cell-based; conditions: human, T47D cells
Caco-2 cells [1] = experiment: Cell proliferation and migration; format: cell-based, human; conditions: for proliferation speed compared to control (100 %): Caco-2, 1 µM, 24 h; for effect on cell proliferation rate vs media control: Caco-2, 10 µM, p < 0.05; for effect on growth and proliferation vs media control: Caco-2, any tested concentration (0.1, 1, 10 µM)
How it was run: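 Cells were seeded at 100,000 cells/mL in 48-well plates and grown to 90–100 % confluence. Each monolayer was scratched with a pipette tip. Medium was then replaced with exposure medium containing 0.1, 1 or 10 µM test compound; cytochalasin D (1 mM) was the positive control. Wells were imaged by automated phase-contrast microscopy every 30 min for 24 h. Read-outs were cell-free area (mm2) and proliferation rate relative to media control (n = 8–16; one-way ANOVA, Dunnett's).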

[2] = molecular target: T1, human aryl hydrocarbon receptor (AhR) (Homo sapiens, UniProt P35869); conditions: HepG2-AhR Lucia cells
T1 sequence (P35869 11-848): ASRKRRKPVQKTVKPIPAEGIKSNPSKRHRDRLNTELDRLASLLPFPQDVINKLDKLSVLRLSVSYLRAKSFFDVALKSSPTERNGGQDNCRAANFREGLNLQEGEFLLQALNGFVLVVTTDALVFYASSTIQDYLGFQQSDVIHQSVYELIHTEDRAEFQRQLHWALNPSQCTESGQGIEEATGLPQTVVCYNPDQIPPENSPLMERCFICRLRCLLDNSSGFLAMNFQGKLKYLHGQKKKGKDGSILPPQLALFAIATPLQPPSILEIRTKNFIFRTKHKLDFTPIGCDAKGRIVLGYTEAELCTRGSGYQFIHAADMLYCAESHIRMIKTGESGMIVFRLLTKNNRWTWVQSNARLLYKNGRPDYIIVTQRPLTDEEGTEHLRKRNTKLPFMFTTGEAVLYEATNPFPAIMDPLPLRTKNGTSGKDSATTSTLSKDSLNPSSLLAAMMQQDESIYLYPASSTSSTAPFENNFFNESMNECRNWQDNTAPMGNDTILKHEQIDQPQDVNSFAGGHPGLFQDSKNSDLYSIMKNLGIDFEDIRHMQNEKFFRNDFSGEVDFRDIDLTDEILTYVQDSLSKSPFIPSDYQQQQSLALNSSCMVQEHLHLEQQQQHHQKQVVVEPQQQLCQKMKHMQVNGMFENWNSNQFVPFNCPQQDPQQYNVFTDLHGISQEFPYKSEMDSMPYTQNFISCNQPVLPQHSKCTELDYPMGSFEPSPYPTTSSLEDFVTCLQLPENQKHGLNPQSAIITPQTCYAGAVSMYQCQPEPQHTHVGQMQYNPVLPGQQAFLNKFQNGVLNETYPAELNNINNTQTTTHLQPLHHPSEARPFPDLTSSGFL

goats = conditions: oral, 0.16 g/kg body weight, within 4–24 h; cited from earlier work
[3] = molecular target: T1, human aryl hydrocarbon receptor (AhR); experiment: cell-based
Caco-2 cells [4] = conditions: cited from earlier work
[5] = tested on: adipose-derived mesenchymal stem cells (MSC); experiment: MTT cytotoxicity, MSC; format: cell-based, human; conditions: MSC, 24 h exposure, MTT, average ± SD
MRC-5 cells = conditions: MRC-5, 30 µg/mL, exposure duration not specified; ref Yap et al. 52; cited from earlier work
MCF-7 cells = conditions: MCF-7, 100 µM; cited from earlier work
V79 379 A cells = conditions: 0.1 mM, 2-hour exposure; cited from earlier work
Caco-2 cells [6] = conditions: Caco-2, 500–1000 µM, 72-hour exposure; ref Tomii et al. 31; cited from earlier work
HepaRG cells = experiment: MTT cytotoxicity, HepaRG; format: cell-based, human; conditions: HepaRG, 24 h exposure, MTT, average ± SD
[7] = Indole derivatives quantification in cell media; format: physicochemical; conditions: after 24 h of incubation
How it was run: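 Test compounds in cell media were measured by reversed-phase HPLC with fluorescence detection on a C18 column (2.2 µm, 150 × 2.1 mm) at 30 °C. A binary gradient ran from 50 mM KH2PO4 (pH 3.3) to that buffer/acetonitrile 700:300. Excitation was 270 nm and emission 350 nm. Compounds were identified by co-chromatography with authentic standards and quantified by peak area.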

[8] = tested on: V79–4 Chinese hamster fibroblasts; conditions: V79–4, 300 µM; cited from earlier work

Compound: Cn1ccc2ccccc21 [1-MI]
induction of CYP1A genes, % of the level of TCDD (CYP1A genes): about 50%

AhR agonist character [2]: partial agonists | EC50 [3]: 1.4 µM
Compound: Cc1c[nH]c2ccccc12 [3-MI, 3-methylindole]
EC50 at 24 h (MTT cytotoxicity, Caco-2): > 100 µM | EC50 at 24 h (MTT cytotoxicity, HepG2): > 100 µM | EC50 at 24 h (MTT cytotoxicity, HepaRG): 66.4 ± 21.8 µM | EC50 at 24 h (MTT cytotoxicity, MRC-5): 21.9 ± 8.06 µM | EC50 at 24 h (MTT cytotoxicity, MSC): 0.33 ± 0.1 µM | EC50 at 24 h (MTT cytotoxicity, T47D): > 100 µM | effect on cell proliferation vs media control (Caco-2 cells [1]; Caco-2, 0.1 µM): significant decrease in proliferation | proliferation speed compared to control (100 %) (Caco-2 cells [1]): 68.2 ± 7.4% | effect on cell proliferation rate vs media control (Caco-2 cells [1]): significant reduction in cell proliferation rates | induction of CYP1A genes, % of the level of TCDD (CYP1A genes): about 50% | pulmonary toxicity findings (goats): severe pulmonary edema, denuded bronchioles, and necrotic alveolar cells

Compound: Cc1cccc2[nH]ccc12 [4-MI]
induction of CYP1A gene expression (CYP1A genes): comparable to TCDD

Compound: Cc1ccc2cc[nH]c2c1 [6-MI]
induction of CYP1A gene expression (CYP1A genes): comparable to TCDD

AhR agonist character [2]: partial agonists
Compound: O=c1cc(-c2ccccc2)oc2ccc3ccccc3c12 [BNF, β-naphthoflavone, reference compound]

Compound: c1ccc2c(c1)cc1ccc3cccc4ccc2c1c34 [BaP, benzo[a]pyrene, reference compound]
AhR agonist character [2]: partial agonists

AhR agonist character [2]: strong agonists | EC50 [3]: 0.04 µM
Compound: O=Cc1c[nH]c2ccccc12 [I3A, indole-3-aldehyde]
EC50 at 24 h (MTT cytotoxicity, Caco-2): > 100 µM | EC50 at 24 h (MTT cytotoxicity, HepG2): > 100 µM | EC50 at 24 h (MTT cytotoxicity, HepaRG): 1.98 ± 0.73 µM | EC50 at 24 h (MTT cytotoxicity, MRC-5): 49.8 ± 14.5 µM | EC50 at 24 h (MTT cytotoxicity, MSC): 1.87 ± 0.83 µM | EC50 at 24 h (MTT cytotoxicity, T47D): > 100 µM | proliferation speed compared to control (100 %) (Caco-2 cells [1]): 71.3 ± 5.1% | effect on cell proliferation rate vs media control (Caco-2 cells [1]): significant reduction in cell proliferation rates | reduction in cell viability (Caco-2 cells [4]; Caco-2, 160 µM, ref Liu et al. 30): 89.6%

AhR agonist character [2]: strong agonists | EC50 [3]: 0.88 µM
Compound: O=C(O)c1c[nH]c2ccccc12 [I3CA, indole-3-carboxylic acid]
EC50 at 24 h (MTT cytotoxicity, Caco-2): > 100 µM | EC50 at 24 h (MTT cytotoxicity, HepG2): > 100 µM | EC50 at 24 h (MTT cytotoxicity, HepaRG): 53 ± 12.1 µM | EC50 at 24 h (MTT cytotoxicity, MRC-5): 0.52 ± 0.08 µM | EC50 at 24 h (MTT cytotoxicity, MSC): 0.64 ± 0.31 µM | EC50 at 24 h (MTT cytotoxicity, T47D): > 100 µM | effect on cell proliferation rate vs media control (Caco-2 cells [1]): significant reduction in cell proliferation rates

Compound: O=C(O)Cc1c[nH]c2ccccc12 [IAA, indole-3-acetic acid]
EC50 at 24 h (MTT cytotoxicity, Caco-2): 0.52 ± 0.12 µM | EC50 at 24 h (MTT cytotoxicity, HepG2): > 100 µM | EC50 at 24 h (MTT cytotoxicity, HepaRG): 2.21 ± 0.32 µM | EC50 at 24 h (MTT cytotoxicity, MRC-5): 2.55 ± 1.95 µM | EC50 at 24 h (MTT cytotoxicity, MSC): > 100 µM | Cytotoxic evaluation (EC50) [5]: did not show toxicity | EC50 at 24 h (MTT cytotoxicity, T47D): 1.68 ± 0.46 µM | effect on growth and proliferation vs media control (Caco-2 cells [1]): no significant differences | cytotoxic effects (MRC-5 cells): no cytotoxic effects | cytotoxicity (MCF-7 cells): did not show cytotoxicity | cytotoxic response (V79 379 A cells): did not show a cytotoxic response | effect on cell count and cytotoxicity (LDH assay) (Caco-2 cells [6]): reduced Caco-2 cell count without causing cytotoxicity

AhR agonist character [2]: strong agonists | EC50 [3]: 0.11 µM
Compound: O=C(O)CCc1c[nH]c2ccccc12 [IPA, indole-3-propionic acid]
EC50 at 24 h (MTT cytotoxicity, Caco-2): > 100 µM | EC50 at 24 h (MTT cytotoxicity, HepG2): > 100 µM | EC50 at 24 h (MTT cytotoxicity, HepaRG): > 100 µM | Cytotoxic evaluation (EC50) (HepaRG cells): no sensitivity | EC50 at 24 h (MTT cytotoxicity, MRC-5): 0.91 ± 0.1 µM | EC50 at 24 h (MTT cytotoxicity, MSC): 0.4 ± 0.14 µM | EC50 at 24 h (MTT cytotoxicity, T47D): 2.02 ± 0.13 µM | effect on growth and proliferation vs media control (Caco-2 cells [1]): no significant differences

recovery rate in cell media (actual vs nominal concentration) [7]: exceeding 100% | AhR agonist character [2]: weak AhR ligand | EC50 [3]: 32.1 µM
Compound: c1ccc2[nH]ccc2c1 [Indole, indole]
EC50 at 24 h (MTT cytotoxicity, Caco-2): > 100 µM | EC50 at 24 h (MTT cytotoxicity, HepG2): > 100 µM | EC50 at 24 h (MTT cytotoxicity, HepaRG): > 100 µM | EC50 at 24 h (MTT cytotoxicity, MRC-5): > 100 µM | EC50 at 24 h (MTT cytotoxicity, MSC): > 100 µM | EC50 at 24 h (MTT cytotoxicity, T47D): > 100 µM | effect on cell proliferation rate vs media control (Caco-2 cells [1]): significant reduction in cell proliferation rates | concentration inducing toxic effects (Caco-2 cells [4]; Caco-2): 5000 µM

Compound: Clc1cc2c(cc1Cl)Oc1cc(Cl)c(Cl)cc1O2 [TCDD, 2,3,7,8-tetrachlorodibenzo-p-dioxin, reference compound]
EC50 [3]: 0.0003 to 0.0023 µM

Compound: O=Cc1ccc2cc[nH]c2c1 [indole-6-carboxaldehyde]
toxicity [8]: no toxicity
